From ChEMBL document CHEMBL2177069, “Novel peptidomimetic compounds containing redox active chalcogens and quinones as potential anticancer agents” (Eur J Med Chem, 2012)
The source made the active and inactive calls. No cut-off for these calls is given here.

Key:
A-431 [1] = experiment: Induction of oxidative stress in human A431 cells assessed as increase in hydrogen peroxide free radical production after 1 hr by DCF-based fluorescence spectrophotometric analysis; assay type: functional, cell-based
How it was run: (§1)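 Cells were seeded at 10^5 per well and given graded compound concentrations for 1 h. They were then loaded with DHE or DCF probe for 30 min in the dark. Fluorescence was read immediately: DHE ex 540/em 600 nm; DCF ex 485/em 528 nm. Results were expressed as arbitrary units per 10^5 cells.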

A-431 [2] = experiment: Induction of oxidative stress in human A431 cells assessed as increase in superoxide free radical production after 1 hr by DHE-based by fluorescence spectrophotometric analysis; assay type: functional, cell-based; how it was run: as §1
HUVEC [3] = experiment: Induction of oxidative stress in human HUVEC cells assessed as increase in hydrogen peroxide free radical production after 1 hr by DCF-based fluorescence spectrophotometric analysis; assay type: cell-based; how it was run: as §1
K562 = experiment: Cytotoxicity against human K562 cells; assay type: functional
HUVEC [4] = experiment: Induction of oxidative stress in human HUVEC cells assessed as increase in superoxide free radical production after 1 hr by DHE-based by fluorescence spectrophotometric analysis; assay type: cell-based; how it was run: as §1
MCF7 [5] = experiment: Induction of oxidative stress in human MCF7 cells assessed as decrease in GSH level at 5 uM after 1 hr by DTNB assay relative to control; assay type: functional; parameters: scale not given: the % may be the effect or the level left
How it was run: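 MCF-7 cells (10^6) were treated for 1 h at 37 °C, trypsinized, and washed twice with cold PBS. GSH was extracted with chilled 5% metaphosphoric acid at 4 °C for 2 h, then the lysate was centrifuged. Supernatant was mixed with 0.2 M sodium phosphate pH 8.0 and 0.04 mM DTNB for 10 min at room temperature. Absorbance was read at 412 nm against a reagent blank, and GSH was quantified from a standard curve.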

MCF7 [6] = experiment: Induction of Cell cycle arrest in human MCF7 cells assessed as S phase cells at IC50 concentration after 24 hrs by PI-staining based flow cytometric analysis (reference value: 19%); assay type: functional
How it was run: (§2)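 MCF-7 cells (10^6) were treated for 24 h, with methanol as the vehicle control. Cells were fixed in cold 70% methanol at 4 °C for one day, washed with PBS, and permeabilized with 0.1% saponin in PBS. They were stained with propidium iodide plus RNase for 30 min. DNA content was read by flow cytometry, giving percentages of cells per cell-cycle phase.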

MCF7 [7] = experiment: Induction of Cell cycle arrest in human MCF7 cells assessed as G2/M phase cells at IC50 concentration after 24 hrs by PI-staining based flow cytometric analysis (reference value: 13%); assay type: functional; how it was run: as §2
MCF7 [8] = experiment: Induction of Cell cycle arrest in human MCF7 cells assessed as G0/1 phase cells at IC50 concentration after 24 hrs by PI-staining based flow cytometric analysis (reference value: 68%); assay type: functional; how it was run: as §2

## CC1=C(SCCC(=O)OC(C[Se]C2=C(C)C(=O)c3ccccc3C2=O)C(=O)NCCCCCC(=O)OCc2ccccc2)C(=O)c2ccccc2C1=O (stereo not drawn)
A-431 [1]
  Activity: Active
A-431 [2]
  Activity: Active
HUVEC [3]
  Activity: Non-toxic
K562
  GI50: 3.02 µM
  LC50: > 100 µM
K562; read-out: pTGI
  TGI: > 100 µM
HUVEC [4]
  Activity: Non-toxic

## CC1=C([Se]CC(OC(=O)[C@@H](CO)NC(=O)OC(C)(C)C)C(=O)NC(C)(C)C)C(=O)c2ccccc2C1=O (stereo partly drawn)
MCF7 [5]
  Activity: 59%
MCF7 [6]
  Activity: 7.7%
MCF7 [7]
  Activity: 12%
K562
  GI50: 1.35 µM
  LC50: > 100 µM
MCF7 [8]
  Activity: 80%
